Series [1] has as its system HEK293. Nature of the series: Cytotoxicity against HEK293 cells expressing UGT1A3 assessed as decrease in cell viability at 0.1 mM by MTT assay. Type of series: ADME, cell-based. To be noted: human, hek293, 100 µM; TDE = time-dependent effect. Background: Formazan colour is commonly taken as a measure of viable cells.
For series [2], the system named is HEK293. Nature of the series: Genotoxicity in HEK293 cells expressing UGT1A3 assessed as DNA strand breaks at 0.1 mM after 24 hrs by comet assay. To be noted: human, hek293, 24 h, 100 µM. The class given is toxicity, cell-based. In a few lines: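 HEK293 cells stably expressing UGT1A3, seeded 24 h before treatment and exposed 24 h in 0.5% FBS DMEM (vehicle 0.1% DMSO). Alkaline comet assay: low-melting agarose embedding, lysis pH 10 for 1 h at 4°C, 30 min unwinding in NaOH/EDTA, electrophoresis 300 mA for 20 min, ethidium bromide stain. Tail extent moment scored on 150-180 cells over more than 3 experiments, median (IQR).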

Series [3] deals with HEK293. Nature of the series: Cytotoxicity against HEK293 cells expressing UGT1A4 assessed as decrease in cell viability at 0.1 mM by MTT assay. To be noted: human, hek293, 100 µM; TDE = time-dependent effect. The class given is ADME, cell-based.
Series [4] has as its system Hepatocyte. Description: Cellular uptake in human hepatocytes at 0.1 mM measured at 6 hrs by LC-MS/MS analysis in presence of acyl glucuronidation inhibitor (-)-borneol. The class given is ADME, cell-based. The note with it: 100 µM. In a few lines:
(§1)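 Cryopreserved pooled human hepatocytes on collagen-coated wells, 2 × 10^5 cells/well in HCM medium with 0.5% FBS, preincubated 30 min with or without 1 mM (-)-borneol, then drug for 6 h; DMSO ≤0.2% final. Parent drug in cell fraction measured by LC-MS/MS after methanol/acetic acid extraction. Mean ± SD of triplicates.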

In series [5] the test system is HEK293. Nature of the series: Cytotoxicity against HEK293 cells expressing UGT1A3 assessed as decrease in cell viability at 0.1 mM measured at 24 hrs by MTT assay. The note with it: human, hek293, 24 h, 100 µM. Type of series: ADME, cell-based.
The test system of series [6] is HEK293. Description: Cytotoxicity against HEK293 cells expressing UGT assessed as decrease in cell viability at 0.1 mM measured up to 72 hrs by MTT assay. Type of series: ADME, cell-based. To be noted: human, hek293, 72 h, 100 µM. In short, it runs like this:
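Mock and UGT1A3/UGT1A4 stable HEK293 cells given drug for up to 72 h; viability measured by WST-8-based MTT assay.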

In series [7] the test system is HEK293. Nature of the series: Cytotoxicity against mock transfected HEK293 cells assessed as decrease in cell viability by measuring intracellular ATP content at 0.1 mM by CellTiter-Glo luminescent assay. Type of series: cell-based. The note with it: human, hek293, 100 µM; TDE = time-dependent effect. In short, it runs like this: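 Mock-transfected HEK293 cells seeded at 2 x 10^4 cells/well in DMEM with 0.5% FBS, drug added at once and incubated 6, 12 or 24 h. Viability read either by WST-8 (CCK-8) formazan absorbance at 450 nm or by intracellular ATP luminescence (CellTiter-Glo), as percent of control cells; mean ± SD of triplicates. Final DMSO ≤0.1%.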
Background: Cellular ATP, detected with luciferase, serves as a proxy for viable cell number.

Series [8] relates to HEK293. Nature of the series: Cytotoxicity against HEK293 cells expressing UGT1A4 assessed as decrease in cell viability by measuring intracellular ATP content at 0.1 mM by CellTiter-Glo luminescent assay. The class given is ADME, cell-based. The note with it: human, hek293, 100 µM; TDE = time-dependent effect. In short, it runs like this:
(§2)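 UGT1A3 or UGT1A4 stable HEK293 cells, 2 x 10^4 cells/well in 0.1 mL DMEM with 0.5% FBS, drug for 6, 12 or 24 h. Viability from intracellular ATP via CellTiter-Glo luminescence, expressed as percent of control cells. Mean ± SD of triplicates.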

Series [9] deals with HEK293. Nature of the series: Cytotoxicity against HEK293 cells expressing UGT1A3 assessed as decrease in cell viability by measuring intracellular ATP content at 0.1 mM by CellTiter-Glo luminescent assay. Type of series: ADME, cell-based. To be noted: human, hek293, 100 µM; TDE = time-dependent effect. In a few lines:
as §2

In series [10] the target is T1, UDP-glucuronosyltransferase 1A4 (Homo sapiens, UniProt P22310).
T1 sequence (P22310 whole entry): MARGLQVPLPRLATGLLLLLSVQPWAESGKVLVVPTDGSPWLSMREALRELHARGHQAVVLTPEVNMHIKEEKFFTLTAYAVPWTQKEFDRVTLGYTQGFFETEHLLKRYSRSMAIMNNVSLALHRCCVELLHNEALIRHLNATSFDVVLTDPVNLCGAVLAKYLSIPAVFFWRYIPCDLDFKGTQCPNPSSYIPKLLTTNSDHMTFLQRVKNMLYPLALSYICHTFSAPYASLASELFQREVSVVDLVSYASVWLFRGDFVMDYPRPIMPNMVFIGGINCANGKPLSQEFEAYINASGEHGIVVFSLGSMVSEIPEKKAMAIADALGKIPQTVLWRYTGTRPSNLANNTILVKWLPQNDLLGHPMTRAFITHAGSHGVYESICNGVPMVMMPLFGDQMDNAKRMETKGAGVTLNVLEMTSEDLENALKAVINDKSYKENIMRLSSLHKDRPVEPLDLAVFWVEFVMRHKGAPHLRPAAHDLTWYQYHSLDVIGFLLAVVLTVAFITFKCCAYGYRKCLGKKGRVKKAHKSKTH
Description: Activity of human UGT1A4 expressed in HEK293 cells assessed as enzyme-mediated diclofenac acyl-beta-D-glucuronide formation at 0.1 mM measured at 24 hrs by LC-MS/MS analysis. The class given is ADME, cell-based. The note with it: hek293, 24 h, 100 µM. In a few lines: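 HEK293 stably expressing human UGT1A4, 2 x 10^5 cells/well in DMEM with 0.5% FBS, drug exposure 6–24 h, DMSO ≤0.1% final. Acyl glucuronide in cell fraction and medium measured by LC-MS/MS after methanol/acetic acid (100:1) precipitation and centrifugation. Triplicate determinations.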

The target of series [11] is T2, UDP-glucuronosyltransferase 1A3 (Homo sapiens, UniProt P35503).
T2 sequence (P35503 whole entry): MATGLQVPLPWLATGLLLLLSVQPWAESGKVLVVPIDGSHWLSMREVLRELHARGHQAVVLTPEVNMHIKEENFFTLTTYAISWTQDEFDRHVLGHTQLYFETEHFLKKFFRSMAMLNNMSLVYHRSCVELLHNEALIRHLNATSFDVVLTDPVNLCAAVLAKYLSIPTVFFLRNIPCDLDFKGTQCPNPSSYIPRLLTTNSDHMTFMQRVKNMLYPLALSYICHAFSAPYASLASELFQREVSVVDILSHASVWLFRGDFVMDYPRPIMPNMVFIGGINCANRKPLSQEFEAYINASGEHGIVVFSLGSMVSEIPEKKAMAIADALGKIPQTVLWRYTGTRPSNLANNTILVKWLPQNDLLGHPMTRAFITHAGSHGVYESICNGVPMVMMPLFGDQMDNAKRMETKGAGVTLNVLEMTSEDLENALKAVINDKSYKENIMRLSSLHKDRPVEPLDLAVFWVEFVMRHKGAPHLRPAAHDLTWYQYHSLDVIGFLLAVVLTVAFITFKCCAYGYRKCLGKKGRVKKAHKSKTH
Nature of the series: Activity of human UGT1A3 expressed in HEK293 cells assessed as enzyme-mediated diclofenac acyl-beta-D-glucuronide formation at 0.1 mM measured at 24 hrs by LC-MS/MS analysis. Type of series: ADME, cell-based. The note with it: hek293, 24 h, 100 µM. In a few lines: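 HEK293 stably expressing human UGT1A3 (G418-selected), 2 x 10^5 cells/well in 1 mL DMEM with 0.5% FBS, exposed immediately to drug for 6, 12 or 24 h; DMSO ≤0.1% final. Cells and medium separated by centrifugation, cell fraction resuspended in PBS; aliquots mixed 1:1 with methanol/acetic acid (100:1), spun, supernatant analysed by LC-MS/MS. Triplicate determinations, mean ± SD.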

Series [12] deals with HEK293. Description: Cytotoxicity against HEK293 cells expressing UGT assessed as LDH leakage at 0.1 mM after 6 to 24 hrs by spectrophotometric analysis relative to total cell LDH level. The class given is ADME, cell-based. The note with it: human, hek293, 100 µM. In short, it runs like this:
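Stable UGT-expressing or mock HEK293 lines in DMEM with 0.5% FBS, 2 x 10^4 cells/well, drug for 6, 12 or 24 h. LDH released into medium read at 490 nm (690 nm reference); percentage calculated against maximum release from control cells lysed with 1% Triton X-100.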

Series [13] relates to HEK293. Nature of the series: Cytotoxicity against mock transfected HEK293 cells assessed as decrease in cell viability at 0.1 mM […]. The class given is cell-based. To be noted: human, hek293, 100 µM; TDE = time-dependent effect.
Series [14] concerns Hepatocyte. Description: Cellular uptake in human hepatocytes at 0.1 mM measured at 6 hrs by LC-MS/MS analysis in absence of acyl glucuronidation inhibitor (-)-borneol. The class given is ADME, cell-based. To be noted: 100 µM. In a few lines:
as §1

Structures are written as SMILES.

The source of these data is ChEMBL document CHEMBL3526116, “Toxicological evaluation of acyl glucuronides of nonsteroidal anti-inflammatory drugs using human embryonic kidney 293 cells stably expressing human UDP-glucuronosyltransferase and human hepatocytes” (Drug Metab Dispos, 2011).

On to `O=C([O-])Cc1ccccc1Nc1c(Cl)cccc1Cl.[Na+]` [DICLOFENAC SODIUM], for which the Activity entry in the series with HEK293 [1] is “tde”; with HEK293 [2], “Non-toxic”; with HEK293 [3], “tde”; in the series on HEK293 [5], “Non-toxic”; in the series with HEK293 [6], “Non-toxic”; with HEK293 [7], “tde”. The Activity entry was “tde” with HEK293 [8], “tde” in the series with HEK293 [9], less than 5.4% with HEK293 [12] and “tde” with HEK293 [13]. Besides, the Drug uptake entry with Hepatocyte [4] and with Hepatocyte [14] was “Active” throughout. The Drug metabolism entry in series [10] was “metabolite_not_detected”; in series [11], “metabolite_detected”.
